Assay results from ChEMBL document CHEMBL4819084, “Discovery of 3,5-dimethylisoxazole derivatives as novel, potent inhibitors for bromodomain and extraterminal domain (BET) family” (Bioorg Med Chem, 2021).
The source made the active and inactive calls. No cut-off for these calls is given here.

Assays:
U-266 [1] = test: Antiproliferative activity against human U-266 cells assessed as inhibition of cell proliferation incubated for 48 hrs by MTT assay; assay type: functional, cell-based; details: U-266, 48 h
Summary of the method: (§1)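 Cryopreserved cells thawed at 37 °C, cultured one day, then seeded at 5000–10,000 cells/well in 96-well plates and left overnight to attach. Compound added at a single concentration or as a gradient series and incubated 48 h. MTT solution added and absorbance read.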

U-266 [2] = test: Induction of apoptosis in human U-266 cells assessed as nucleus condensation at 1 to 8 uM incubated for 48 hrs by DAPI staining based fluorescence microscopic analysis; assay type: functional, cell-based; details: dose 1-8 µM
Summary of the method: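 U266 cells plated at 20000 cells/well in 12-well plates overnight, then treated at 1, 2 and 8 μM for 48 h. After a PBS wash, cells were stained with DAPI for 5 min, washed again and imaged under a fluorescence microscope for nuclear condensation.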

U-266 [3] = test: Induction of cell cycle arrest in human U-266 cells assessed as increase in accumulation at G0/G1 phase at 1 to 2 uM incubated for 48 hrs by PI staining based flow cytometry analysis; assay type: functional; details: dose 1-2 µM
Summary of the method: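 U266 cells seeded at 1 × 10⁵ per 2 mL well in six-well plates and treated at 1 and 2 μM for 48 h. Cells harvested, fixed in 70% ethanol on ice for 30 min and washed in PBS. Stained with PI (0.05 mg/mL) plus RNaseA (0.5 mg/mL) for 30 min at room temperature in the dark, then analysed by flow cytometry for cycle distribution.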

MCF7 = test: Antiproliferative activity against human MCF7 cells assessed as inhibition of cell proliferation at 2 uM incubated for 48 hrs by MTT assay relative to control; assay type: functional; summary of the method: as §1
U-266 [4] = test: Induction of apoptosis in human U-266 cells assessed as viable cells at 8 uM incubated for 48 hrs by Annexin-V/FITC and PI staining based flow cytometry analysis (reference value: 92.6 %); assay type: functional; details: read-out: Activity
Summary of the method: (§2)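 U266 cells seeded at 1 × 10⁵ per 2 mL well in six-well plates and exposed to 1, 2 or 8 μM for 48 h. Cells collected, washed twice in cold PBS and resuspended in binding buffer. Annexin V-FITC added for 15 min, then PI for 5 min, both at 37 °C in the dark. Analysed by flow cytometry.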

CT26 [5] = test: Antiproliferative activity against […] assessed as inhibition of cell proliferation incubated for 48 hrs by MTT assay; assay type: functional, cell-based; details: Mus musculus, CT26, 48 h; summary of the method: as §1
U-266 [6] = test: Induction of apoptosis in human U-266 cells assessed as early apoptotic cells at 2 uM incubated for 48 hrs by Annexin-V/FITC and PI staining based flow cytometry analysis (reference value: 1.36 %); assay type: functional; summary of the method: as §2
HCT-116 = test: Antiproliferative activity against human HCT-116 cells assessed as inhibition of cell proliferation at 2 uM incubated for 48 hrs by MTT assay relative to control; assay type: functional; summary of the method: as §1
U-266 [7] = test: Induction of apoptosis in human U-266 cells incubated for 48 hrs by Annexin-V/FITC and PI staining based flow cytometry analysis; assay type: functional, cell-based; details: dose 1-8 µM; summary of the method: as §2
U-266 [8] = test: Induction of apoptosis in human U-266 cells assessed as late apoptotic cells at 2 uM incubated for 48 hrs by Annexin-V/FITC and PI staining based flow cytometry analysis (reference value: 0.032 %); assay type: functional; summary of the method: as §2
U-266 [9] = test: Induction of apoptosis in human U-266 cells assessed as necrotic cells at 2 uM incubated for 48 hrs by Annexin-V/FITC and PI staining based flow cytometry analysis (reference value: 5.99 %); assay type: functional; summary of the method: as §2
U-266 [10] = test: Induction of apoptosis in human U-266 cells assessed as viable cells at 1 uM incubated for 48 hrs by Annexin-V/FITC and PI staining based flow cytometry analysis (reference value: 92.6 %); assay type: functional; details: read-out: Activity; summary of the method: as §2
U-266 [11] = test: Induction of apoptosis in human U-266 cells assessed as early apoptotic cells at 8 uM incubated for 48 hrs by Annexin-V/FITC and PI staining based flow cytometry analysis (reference value: 1.36 %); assay type: functional; summary of the method: as §2
U-266 [12] = test: Induction of apoptosis in human U-266 cells assessed as late apoptotic cells at 8 uM incubated for 48 hrs by Annexin-V/FITC and PI staining based flow cytometry analysis (reference value: 0.032 %); assay type: functional; summary of the method: as §2
U-266 [13] = test: Induction of apoptosis in human U-266 cells assessed as viable cells at 2 uM incubated for 48 hrs by Annexin-V/FITC and PI staining based flow cytometry analysis (reference value: 92.6 %); assay type: functional; details: read-out: Activity; summary of the method: as §2
HepG2 [14] = test: Antiproliferative activity against human HepG2 cells assessed as inhibition of cell proliferation incubated for 48 hrs by MTT assay; assay type: functional, cell-based; details: HepG2, 48 h; summary of the method: as §1
U-266 [15] = test: Induction of apoptosis in human U-266 cells assessed as necrotic cells at 8 uM incubated for 48 hrs by Annexin-V/FITC and PI staining based flow cytometry analysis (reference value: 5.99 %); assay type: functional; summary of the method: as §2
[16] = molecular target: T1, Bromodomain-containing protein 4 (Homo sapiens, UniProt O60885); test: Inhibition of BRD4-BD1 (unknown origin) preincubated for 15 mins followed by substrate addition and measured after 1 hr
U-266 [17] = test: Induction of apoptosis in human U-266 cells assessed as late apoptotic cells at 1 uM incubated for 48 hrs by Annexin-V/FITC and PI staining based flow cytometry analysis (reference value: 0.032 %); assay type: functional; summary of the method: as §2
U-266 [18] = test: Induction of apoptosis in human U-266 cells assessed as necrotic cells at 1 uM incubated for 48 hrs by Annexin-V/FITC and PI staining based flow cytometry analysis (reference value: 5.99 %); assay type: functional; summary of the method: as §2
CT26 [19] = test: Antiproliferative activity against […] assessed as inhibition of cell proliferation at 2 uM incubated for 48 hrs by MTT assay relative to control; assay type: functional; details: Mus musculus; summary of the method: as §1
HepG2 [20] = test: Antiproliferative activity against human HepG2 cells assessed as inhibition of cell proliferation at 2 uM incubated for 48 hrs by MTT assay relative to control; assay type: functional; summary of the method: as §1
U-266 [21] = test: Induction of apoptosis in human U-266 cells assessed as early apoptotic cells at 1 uM incubated for 48 hrs by Annexin-V/FITC and PI staining based flow cytometry analysis (reference value: 1.36 %); assay type: functional; summary of the method: as §2
[22] = Cytotoxicity against human MCF-10A cells assessed as inhibition of cell proliferation at 2 uM incubated for 48 hrs by MTT assay; assay type: cell-based; summary of the method: as §1
[23] = molecular target: T1, Bromodomain-containing protein 4; test: Potency index, ratio of 6-(3,5-Dimethylisoxazol-4-yl)-1-methyl-4-phenyl-3,4-dihydroquinazolin-2(1H)-one IC50 to test compound IC50 for inhibition of BRD4-BD1 (unknown origin)
U-266 [24] = test: Antiproliferative activity against human U-266 cells assessed as inhibition of cell proliferation at 0.1 uM incubated for 48 hrs by MTT assay relative to control; assay type: functional; summary of the method: as §1

With `Cc1noc(C)c1-c1ccc2c(c1)C(c1ccccc1)N(CCCCN1CCN(c3ccc4nnc(Cl)n4n3)CC1)C(=O)N2C` (stereo unspecified) the IC50 (U-266 [1]) was 2.11 µM, the Activity (U-266 [2]) was “Active” and the Activity (U-266 [3]) was “Active”. It also gave an inhibition at 2 µM (MCF7) of 35.5%, a viability at 8 µM (U-266 [4]) of 65.4% and an IC50 (CT26 [5]) of 15.8 µM. For the same molecule, the Activity (U-266 [6]) was 14.8%, the inhibition at 2 µM (HCT-116) was 61.8% and the Activity (U-266 [7]) was “Dose-Dependent Effect”. For the same molecule, the Activity (U-266 [8]) was 2.91%, the Activity (U-266 [9]) was 4.6% and the viability at 1 µM (U-266 [10]) was 82.6%. For the same molecule, the Activity (U-266 [11]) was 22.7%, the Activity (U-266 [12]) was 6.75% and the viability at 2 µM (U-266 [13]) was 77.6%. It also gave an IC50 (HepG2 [14]) of 16.7 µM, an Activity (U-266 [15]) of 5.11% and an IC50 [16] of 0.003 µM. It also gave an Activity (U-266 [17]) of 1.23%, an Activity (U-266 [18]) of 3.06% and an inhibition at 2 µM (CT26 [19]) of 41%. For the same molecule, the inhibition at 2 µM (HepG2 [20]) was 46.7%, the Activity (U-266 [21]) was 13.2% and the inhibition at 48 h, 2 µM [22] was 11.6%. The Ratio IC50 [23] was 8 and the inhibition at 0.1 µM (U-266 [24]) was 52.3%.
